Experimental data from ChEMBL document CHEMBL2384906, “Biological activity, design, synthesis and structure activity relationship of some novel derivatives of curcumin containing sulfonamides” (Eur J Med Chem, 2013).
Values after ≈ are worked out from the molar mass of the structure shown. Active and inactive are the calls of the source. The calls are words filed in the database; no cut-off is given here.

Columns and labels:
Escherichia coli [1] = test: Antimicrobial activity against Escherichia coli ATCC 35218 after 24 hrs by broth micro serial dilution method; assay type: functional
Outline: (§1)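 This was broth microdilution in autoclaved Mueller-Hinton broth. 150 µL of compound per well was serially diluted […], and 50 µL of test organism was added. Plates were incubated 24 h at 37 °C and optical density was read.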

Escherichia coli [2] = test: Antimicrobial activity against Escherichia coli ATCC 35218 assessed as diameter of inhibition zone at 80 uM after 24 hrs by Kirby -Baur disc diffusion method; assay type: functional
Outline: (§2)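 Kirby-Bauer disc diffusion was used. Acetone stocks (160 µM) were serially doubled down to 80, 40 and 20 µM. 4 µL of each went onto 5 mm sterile paper discs, which were dried 30 min at 50 °C. Inoculum was 1.5 × 10⁸ CFU/mL diluted to 3 × 10² CFU/mL, and 50 µL was spread on Mueller-Hinton agar. After 24 h at 37 °C the inhibition-zone diameter was measured. Ciprofloxacin served as positive control.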

Pseudomonas aeruginosa [3] = test: Antimicrobial activity against Pseudomonas aeruginosa ATCC 15499 after 24 hrs by broth micro serial dilution method; assay type: functional; outline: as §1
Pseudomonas aeruginosa [4] = test: Antimicrobial activity against Pseudomonas aeruginosa ATCC 15499 assessed as diameter of inhibition zone at 80 uM after 24 hrs by Kirby -Baur disc diffusion method; assay type: functional; outline: as §2
Salmonella typhi [5] = test: Antimicrobial activity against Salmonella typhi ATCC 23564 after 24 hrs by broth micro serial dilution method; assay type: functional, Salmonella enterica subsp. enterica serovar Typhi
Salmonella typhi [6] = test: Antimicrobial activity against Salmonella typhi ATCC 23564 assessed as diameter of inhibition zone at 80 uM after 24 hrs by Kirby -Baur disc diffusion method; assay type: functional; details: Salmonella enterica subsp. enterica serovar Typhi
Bacillus cereus [7] = test: Antimicrobial activity against Bacillus cereus MTCC 7350 after 24 hrs by broth micro serial dilution method; assay type: functional; outline: as §1
Bacillus cereus [8] = test: Antimicrobial activity against Bacillus cereus MTCC 7350 assessed as diameter of inhibition zone at 80 uM after 24 hrs by Kirby -Baur disc diffusion method; assay type: functional; outline: as §2
Staphylococcus aureus [9] = test: Antimicrobial activity against Staphylococcus aureus ATCC 11632 after 24 hrs by broth micro serial dilution method; assay type: functional; outline: as §1
Staphylococcus aureus [10] = test: Antimicrobial activity against Staphylococcus aureus ATCC 11632 assessed as diameter of inhibition zone at 80 uM after 24 hrs by Kirby -Baur disc diffusion method; assay type: functional; outline: as §2
Trichoderma viride [11] = test: Antifungal activity against Trichoderma viride MTCC 1107 after 48 hrs; assay type: functional; details: MTCC 1107, 48 h
Trichoderma viride [12] = test: Antifungal activity against Trichoderma viride MTCC 1107 assessed as zone of inhibition at 20 uM after 48 hrs by disc diffusion method; assay type: functional; details: MTCC 1107, 48 h, read-out: IZ
Outline: (§3)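 Spores from 4-day potato dextrose agar cultures, suspended in sterile water at 1.5 × 10⁵ CFU/mL. 0.2 mL was spread on potato dextrose agar. 5 mm filter-paper discs soaked with test compound were laid on the lawn. Incubation was 48 h at 28 °C, then the inhibition zone was measured in mm. Fluconazole was the positive control and acetone the negative control.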

Trichoderma viride [13] = test: Antifungal activity against Trichoderma viride MTCC 1107 assessed as zone of inhibition at 40 uM after 48 hrs by disc diffusion method; assay type: functional; details: MTCC 1107, 48 h, read-out: IZ; outline: as §3
Trichoderma viride [14] = test: Antifungal activity against Trichoderma viride MTCC 1107 assessed as zone of inhibition at 80 uM after 48 hrs by disc diffusion method; assay type: functional; details: MTCC 1107, 48 h, read-out: IZ; outline: as §3
Curvularia lunata [15] = test: Antifungal activity against Curvularia lunata MTCC 581 after 48 hrs; assay type: functional; details: MTCC 581, 48 h
Curvularia lunata [16] = test: Antifungal activity against Curvularia lunata MTCC 581 assessed as zone of inhibition at 20 uM after 48 hrs by disc diffusion method; assay type: functional; details: MTCC 581, 48 h, read-out: IZ; outline: as §3
Curvularia lunata [17] = test: Antifungal activity against Curvularia lunata MTCC 581 assessed as zone of inhibition at 40 uM after 48 hrs by disc diffusion method; assay type: functional; details: MTCC 581, 48 h, read-out: IZ; outline: as §3
Aspergillus flavus [18] = test: Antifungal activity against Aspergillus flavus MTCC 1021 after 48 hrs; assay type: functional; details: MTCC 1021, 48 h
Curvularia lunata [19] = test: Antifungal activity against Curvularia lunata MTCC 581 assessed as zone of inhibition at 80 uM after 48 hrs by disc diffusion method; assay type: functional; details: MTCC 581, 48 h, read-out: IZ; outline: as §3
Aspergillus flavus [20] = test: Antifungal activity against Aspergillus flavus MTCC 1021 assessed as zone of inhibition at 80 uM after 48 hrs by disc diffusion method; assay type: functional; outline: as §3
Aspergillus niger [21] = test: Antifungal activity against Aspergillus niger MTCC 1108 after 48 hrs; assay type: functional
Aspergillus niger [22] = test: Antifungal activity against Aspergillus niger MTCC 1108 assessed as zone of inhibition at 80 uM after 48 hrs by disc diffusion method; assay type: functional; outline: as §3
[23] = Salmonella enterica, ATCC 23564, 24 h
[24] = Salmonella enterica subsp. enterica serovar Typhi

Structure (SMILES) | MIC (Escherichia coli [1]; ATCC 35218, 24 h) [µM] | diameter of the inhibition zone (DIZ) (Escherichia coli [2]) | MIC (Pseudomonas aeruginosa [3]) | diameter of the inhibition zone (DIZ) (Pseudomonas aeruginosa [4]) | MIC (Salmonella typhi [5]; [23]) [µM] | diameter of the inhibition zone (DIZ) (Salmonella typhi [6]) | MIC (Bacillus cereus [7]) | diameter of the inhibition zone (DIZ) (Bacillus cereus [8]) | MIC (Staphylococcus aureus [9]) | diameter of the inhibition zone (DIZ) (Staphylococcus aureus [10]) | MIC (Staphylococcus aureus [9]; ATCC 11632, 24 h) [µM] | MIC (Salmonella typhi [5]; [24]) | other results
Cc1cc(C)nc(NS(=O)(=O)c2ccc(N)cc2)n1 [SULFAMETHAZINE] | > 160 | inactive | inactive | inactive | > 160 | inactive | inactive | inactive | inactive | inactive |  |  | 
Cc1cc(NS(=O)(=O)c2ccc(N)cc2)no1 [SULFAMETHOXAZOLE] | > 160 | inactive | inactive | inactive | > 160 | inactive | inactive | inactive |  | inactive | > 160 |  | 
Nc1ccc(S(=O)(=O)Nc2ccccn2)cc1 [SULFAPYRIDINE] | > 160 | inactive | inactive | inactive |  | inactive | inactive | inactive | inactive | inactive |  | inactive | 
Nc1ccc(S(N)(=O)=O)cc1 |  | inactive | inactive | inactive |  | inactive | inactive | inactive | inactive | inactive |  | inactive | MIC (Escherichia coli [1]): inactive
COc1ccc(NS(=O)(=O)c2ccc(N)cc2)nn1 [SULFAMETHOXYPYRIDAZINE] | > 160 | inactive |  | inactive | > 160 | inactive |  | inactive |  | inactive | > 80 |  | MIC (Pseudomonas aeruginosa [3]; ATCC 15499, 24 h): > 160 µM; MIC (Bacillus cereus [7]; MTCC 7350, 24 h): > 160 µM
OC(Cn1cncn1)(Cn1cncn1)c1ccc(F)cc1F [FLUCONAZOLE] |  |  |  |  |  |  |  |  |  |  |  |  | MIC (Trichoderma viride [11]): 20 µM (≈ 6.13 µg/mL); zone of inhibition at 20 µM (Trichoderma viride [12]): 21 mm; zone of inhibition at 40 µM (Trichoderma viride [13]): 24 mm; zone of inhibition at 80 µM (Trichoderma viride [14]): 29 mm; MIC (Curvularia lunata [15]): 20 µM (≈ 6.13 µg/mL); zone of inhibition at 20 µM (Curvularia lunata [16]): 24 mm; zone of inhibition at 40 µM (Curvularia lunata [17]): 27 mm; MIC (Aspergillus flavus [18]): > 80 µM; zone of inhibition at 80 µM (Curvularia lunata [19]): 28 mm; inhibition zone (IZ) (Aspergillus flavus [20]): inactive; MIC (Aspergillus niger [21]): inactive; inhibition zone (IZ) (Aspergillus niger [22]): inactive
